Results as given in ChEMBL document CHEMBL1143434, “A diaminocyclohexyl analog of SNS-032 with improved permeability and bioavailability properties” (Bioorg Med Chem Lett, 2008).
Each block holds one molecule with its values, some of them ahead of it.

Key:
[1] = molecular target: Cyclin-dependent kinase 9 (Homo sapiens, UniProt P50750); experiment: Inhibition of CDK9 in human HCT116 cells assessed as phosphor-ser2 level of RNA polymerase 2 after 16 hrs by high content cellular assay; type: cell-based, HCT-116
[2] = molecular target: Cyclin-dependent kinase 2 (Homo sapiens, UniProt P24941); experiment: Inhibition of CDK2/cyclin A by IMAP florescence polarization assay
[3] = Bioavailability in CD1 mouse at 45 mg/kg, po; type: ADME, organism-based; settings: in vivo
Procedure, shortened: (§1)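 Female CD-1 mice, 6–8 weeks old, 3 mice per timepoint. Single oral gavage dose of 10, 30 or 45 mg/kg at 10 mL/kg in 2.1 mM tartaric acid, pH 4.0. Terminal cardiac-puncture blood taken at 0.25–8 h into K2-EDTA and spun to plasma. Plasma read by LC–MS/MS (LLOD 1 ng/mL). Concentrations were averaged per timepoint before PK estimation.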

[4] = Clearance in CD1 mouse at 5 mg/kg, iv; type: ADME, organism-based; design: dose 5 mg/kg, route intravenous; settings: in vivo
Procedure, shortened: (§2)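 Single IV tail-vein dose of 5 mg/kg at 5 mL/kg in 2.1 mM tartaric acid, pH 4.0, to female CD-1 mice aged 6–8 weeks, 3 per timepoint. Blood taken by cardiac puncture after euthanasia at 0.083–8 h into K2-EDTA, and plasma analysed by LC–MS/MS (LLOD 1 ng/mL). PK parameters were estimated from mean concentrations per timepoint.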

CDK9/cyclin T1 = CDK9/cyclin T1 (Homo sapiens, UniProt P50750); experiment: Inhibition of CDK9/cyclinT by IMAP florescence polarization assay
Procedure, shortened: (§3)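 IMAP fluorescence polarization kinase assay measuring phosphorylation of a fluorescein-labeled substrate. Run in IMAP tween reaction buffer with 1 mM DTT and sodium vanadate.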

[5] = Volume of distribution at steady state in CD1 mouse at 5 mg/kg, iv; type: ADME, organism-based; design: dose 5 mg/kg, route intravenous; settings: in vivo, read-out: Vdss; procedure, shortened: as §2
[6] = AUC in CD1 mouse at 45 mg/kg, po; type: ADME, organism-based; design: dose 45 mg/kg, route oral; settings: plasma; procedure, shortened: as §1
[7] = Cmax in CD1 mouse at 5 mg/kg, iv; type: ADME, organism-based; design: dose 5 mg/kg, route intravenous; settings: in vivo; procedure, shortened: as §2
[8] = AUC in CD1 mouse at 5 mg/kg, iv; type: ADME, organism-based; design: dose 5 mg/kg, route intravenous; settings: plasma; procedure, shortened: as §2
[9] = Half life in CD1 mouse at 10 mg/kg, po; type: ADME, organism-based; design: dose 10 mg/kg, route oral; settings: in vivo; procedure, shortened: as §1
[10] = Bioavailability in CD1 mouse at 30 mg/kg, po; type: ADME, organism-based; settings: in vivo; procedure, shortened: as §1
[11] = Cmax in CD1 mouse at 45 mg/kg, po; type: ADME, organism-based; design: dose 45 mg/kg, route oral; settings: in vivo; procedure, shortened: as §1
[12] = molecular target: Cyclin-dependent kinase 1/cyclin B1 (Homo sapiens, UniProt P06493); experiment: Inhibition of CDK1/cyclin B by IMAP florescence polarization assay; type: protein-complex assay; procedure, shortened: as §3
[13] = Metabolic stability in mouse liver microsomes at 1 uM after 60 mins; type: ADME, Microsome; settings: read-out: Stability
Procedure, shortened: (§4)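 Liver microsomes at 0.5 mg/mL protein in 100 mM sodium phosphate, pH 7.4, with 3.3 mM MgCl2, pre-equilibrated 10 min at 37 °C. Reaction started with 1 mM NADPH. Aliquots taken at 0, 30 and 60 min and quenched in acetonitrile with internal standard, then centrifuged and analysed by LC–MS/MS. Lidocaine and dextromethorphan served as positive controls.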

[14] = Half life in CD1 mouse at 30 mg/kg, po; type: ADME, organism-based; design: dose 30 mg/kg, route oral; settings: in vivo; procedure, shortened: as §1
[15] = Cmax in CD1 mouse at 10 mg/kg, po; type: ADME, organism-based; design: dose 10 mg/kg, route oral; settings: in vivo; procedure, shortened: as §1
[16] = Half life in CD1 mouse at 5 mg/kg, iv; type: ADME, organism-based; design: dose 5 mg/kg, route intravenous; settings: in vivo; procedure, shortened: as §2
[17] = AUC in CD1 mouse at 30 mg/kg, po; type: ADME, organism-based; design: dose 30 mg/kg, route oral; settings: plasma; procedure, shortened: as §1
[18] = AUC in CD1 mouse at 10 mg/kg, po; type: ADME, organism-based; design: dose 10 mg/kg, route oral; settings: plasma; procedure, shortened: as §1
[19] = Metabolic stability in human liver microsomes at 1 uM after 30 mins; type: ADME, Microsome; settings: read-out: Stability; procedure, shortened: as §4
[20] = Metabolic stability in human liver microsomes at 1 uM after 60 mins; type: ADME, Microsome; settings: read-out: Stability; procedure, shortened: as §4
[21] = Metabolic stability in mouse liver microsomes at 1 uM after 30 mins; type: ADME, Microsome; settings: read-out: Stability; procedure, shortened: as §4
[22] = Efflux ratio of permeability from basolateral to apical side to apical to basolateral side in MDCK2 cells at 2 uM after 3 hrs; type: ADME, cell-based, Canis lupus familiaris, MDCK-II; settings: dog, MDCK
Procedure, shortened: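 MDCK II cells grown in DMEM with 10% FBS and antibiotics, seeded 50,000 cells/well on transwells and cultured 5 days; monolayers PBS-washed. Compound at 2 μM in DMEM added to apical or basolateral side; both compartments sampled after 3 h at 37 °C in humidified CO₂. Quantified by LC–MS/MS with verapamil internal standard; Papp calculated per direction.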

[23] = Cmax in CD1 mouse at 30 mg/kg, po; type: ADME, organism-based; design: dose 30 mg/kg, route oral; settings: in vivo; procedure, shortened: as §1
[24] = molecular target: Cyclin-dependent kinase 7/ cyclin H (Homo sapiens, UniProt P50613); experiment: Inhibition of CDK7/cyclinH by Upstate enzymatic assay
[25] = Inhibition of CDK6/cyclin D by IMAP florescence polarization assay; procedure, shortened: as §3
[26] = Half life in CD1 mouse at 45 mg/kg, po; type: ADME, organism-based; design: dose 45 mg/kg, route oral; settings: in vivo; procedure, shortened: as §1
[27] = Bioavailability in CD1 mouse at 10 mg/kg, po; type: ADME, organism-based; settings: in vivo; procedure, shortened: as §1

Chain of Cyclin-dependent kinase 9 (P50750 whole entry): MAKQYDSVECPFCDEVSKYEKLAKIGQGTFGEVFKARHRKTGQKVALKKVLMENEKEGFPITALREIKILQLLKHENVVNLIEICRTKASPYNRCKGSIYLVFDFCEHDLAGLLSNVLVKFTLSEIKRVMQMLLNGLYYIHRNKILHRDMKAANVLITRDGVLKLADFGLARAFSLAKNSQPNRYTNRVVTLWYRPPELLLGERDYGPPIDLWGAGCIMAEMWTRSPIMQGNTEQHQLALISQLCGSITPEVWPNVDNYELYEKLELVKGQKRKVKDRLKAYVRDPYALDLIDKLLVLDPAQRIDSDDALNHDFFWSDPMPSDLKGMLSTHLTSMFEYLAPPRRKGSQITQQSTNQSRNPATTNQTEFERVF
Chain of Cyclin-dependent kinase 1/cyclin B1 (P06493 whole entry): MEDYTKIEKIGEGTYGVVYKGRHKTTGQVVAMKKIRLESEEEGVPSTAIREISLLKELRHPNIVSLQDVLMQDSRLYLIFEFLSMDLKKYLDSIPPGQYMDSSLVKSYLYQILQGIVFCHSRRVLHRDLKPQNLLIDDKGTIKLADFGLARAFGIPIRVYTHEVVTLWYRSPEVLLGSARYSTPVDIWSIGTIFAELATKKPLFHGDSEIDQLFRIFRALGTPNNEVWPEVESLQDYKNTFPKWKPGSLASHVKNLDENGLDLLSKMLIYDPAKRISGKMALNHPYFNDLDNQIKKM
Chain of Cyclin-dependent kinase 1/cyclin B1 (P14635 whole entry, further chain): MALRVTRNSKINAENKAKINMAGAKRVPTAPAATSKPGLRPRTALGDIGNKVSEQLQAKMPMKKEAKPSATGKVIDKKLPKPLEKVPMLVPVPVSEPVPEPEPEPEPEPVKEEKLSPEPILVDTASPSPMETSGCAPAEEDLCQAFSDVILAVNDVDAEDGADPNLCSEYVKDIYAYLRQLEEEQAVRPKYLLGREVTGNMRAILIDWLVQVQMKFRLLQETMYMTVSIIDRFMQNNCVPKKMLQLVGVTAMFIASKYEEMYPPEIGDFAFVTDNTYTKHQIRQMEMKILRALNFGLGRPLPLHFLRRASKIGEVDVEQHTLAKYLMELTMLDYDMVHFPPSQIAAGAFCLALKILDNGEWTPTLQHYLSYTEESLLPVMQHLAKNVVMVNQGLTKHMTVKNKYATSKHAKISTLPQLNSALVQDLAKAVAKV
Chain of CDK9/cyclin T1 (O60563 whole entry): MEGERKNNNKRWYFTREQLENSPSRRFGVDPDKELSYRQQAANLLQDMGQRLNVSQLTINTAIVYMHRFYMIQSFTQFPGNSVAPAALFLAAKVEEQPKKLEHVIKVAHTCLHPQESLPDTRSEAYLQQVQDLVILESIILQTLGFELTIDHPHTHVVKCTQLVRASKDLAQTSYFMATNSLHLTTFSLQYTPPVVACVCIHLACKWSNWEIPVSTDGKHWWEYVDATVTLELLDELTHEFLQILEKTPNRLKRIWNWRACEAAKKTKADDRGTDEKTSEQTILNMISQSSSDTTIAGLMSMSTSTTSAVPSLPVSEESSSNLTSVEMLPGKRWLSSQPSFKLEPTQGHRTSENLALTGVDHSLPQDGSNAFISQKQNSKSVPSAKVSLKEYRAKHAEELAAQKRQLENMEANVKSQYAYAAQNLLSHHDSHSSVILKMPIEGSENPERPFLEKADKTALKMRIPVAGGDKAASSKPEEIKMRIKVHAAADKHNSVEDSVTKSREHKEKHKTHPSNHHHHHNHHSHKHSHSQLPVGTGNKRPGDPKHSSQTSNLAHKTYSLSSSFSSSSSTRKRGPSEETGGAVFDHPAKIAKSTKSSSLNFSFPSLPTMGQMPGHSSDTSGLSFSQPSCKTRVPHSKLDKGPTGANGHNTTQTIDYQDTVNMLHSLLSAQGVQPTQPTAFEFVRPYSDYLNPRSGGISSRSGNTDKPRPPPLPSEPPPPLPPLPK
Chain of CDK9/cyclin T1 (P50750 whole entry): as the sequence (P50750 whole entry) above
Chain of Cyclin-dependent kinase 7/ cyclin H (P51946 whole entry): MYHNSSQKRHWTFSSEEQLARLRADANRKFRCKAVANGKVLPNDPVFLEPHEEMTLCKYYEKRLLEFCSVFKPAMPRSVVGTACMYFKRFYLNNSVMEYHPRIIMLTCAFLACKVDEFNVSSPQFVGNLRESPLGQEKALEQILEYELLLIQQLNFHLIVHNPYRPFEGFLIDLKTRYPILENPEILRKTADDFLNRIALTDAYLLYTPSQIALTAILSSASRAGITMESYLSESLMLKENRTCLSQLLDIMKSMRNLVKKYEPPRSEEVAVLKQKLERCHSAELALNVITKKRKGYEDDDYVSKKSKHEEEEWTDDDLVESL
Chain of Cyclin-dependent kinase 7/ cyclin H (P50613 whole entry): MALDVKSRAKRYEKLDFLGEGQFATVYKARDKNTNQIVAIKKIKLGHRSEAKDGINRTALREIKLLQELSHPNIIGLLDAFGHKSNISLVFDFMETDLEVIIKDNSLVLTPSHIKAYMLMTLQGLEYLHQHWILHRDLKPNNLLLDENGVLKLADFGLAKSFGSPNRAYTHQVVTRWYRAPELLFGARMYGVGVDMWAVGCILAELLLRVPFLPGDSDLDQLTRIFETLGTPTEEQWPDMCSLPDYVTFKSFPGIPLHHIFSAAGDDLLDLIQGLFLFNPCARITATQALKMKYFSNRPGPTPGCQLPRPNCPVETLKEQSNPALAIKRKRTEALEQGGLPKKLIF

IC50 [1]: > 10000 nM
IC50 [2]: 503 nM
SMILES: CC(C)(C)c1cnc(CSc2cnc(N[C@H]3CC[C@@H](N)CC3)s2)o1

IC50 [1]: > 10000 nM
IC50 [2]: 229 nM
SMILES: CC(C)(C)c1cnc(CSc2cnc(NCC3CCNCC3)s2)o1

IC50 [1]: > 10000 nM
IC50 [2]: 158 nM
SMILES: CC(C)(C)c1cnc(CSc2cnc(NC3CCCC(N)C3)s2)o1 (stereo not given)

IC50 [1]: > 10000 nM
IC50 [2]: 9 nM
SMILES: CC(C)(C)c1cnc(CSc2cnc(NC3CCCCC3)s2)o1

IC50 [1]: > 10000 nM
IC50 [2]: 538 nM
SMILES: CC(C)(C)c1cnc(CSc2cnc(NC3CCNCC3)s2)o1

IC50 [1]: > 10000 nM
IC50 [2]: 28 nM
SMILES: CC(C)(C)c1cnc(CSc2cnc(NC3CCCC(O)C3)s2)o1 (stereo not given)

IC50 [1]: > 10000 nM
IC50 [2]: 690 nM
SMILES: CC(C)(C)c1cnc(CSc2cnc(N)s2)o1

IC50 [1]: 3500 nM
IC50 [2]: 7 nM
SMILES: CC(C)(C)c1cnc(CSc2cnc(N[C@H]3CC[C@H](O)CC3)s2)o1

bioavailability [3]: 100%
clearance [4]: 72 mL/min/kg
IC50 (CDK9/cyclin T1): 97 nM
IC50 [1]: 355 nM
Vd [5]: 6 L/kg
AUC [6]: 10700 ng·h/mL
Cmax [7]: 1660 ng/mL
AUC [8]: 1160 ng·h/mL
half-life [9]: 1.5 h
bioavailability [10]: 92%
Cmax [11]: 4600 ng/mL
IC50 [12]: 763 nM
remaining at 1 h, 1 µM [13]: 77%
half-life [14]: 1.2 h
Cmax [15]: 411 ng/mL
half-life [16]: 1.9 h
AUC [17]: 6390 ng·h/mL
AUC [18]: 1430 ng·h/mL
IC50 [2]: 20 nM
remaining at 0.5 h, 1 µM [19]: 64%
remaining at 1 h, 1 µM [20]: 53%
remaining at 0.5 h, 1 µM [21]: 76%
efflux ratio at 3 h, 2 µM [22]: 9.4
Cmax [23]: 2390 ng/mL
IC50 [24]: 105 nM
IC50 [25]: > 2000 nM
half-life [26]: 1.2 h
bioavailability [27]: 62%
SMILES: CC(C)(C)c1cnc(CSc2cnc(N[C@H]3CC[C@H](N)CC3)s2)o1

clearance [4]: 55 mL/min/kg
Vd [5]: 3 L/kg
Cmax [7]: 2230 ng/mL
AUC [8]: 1510 ng·h/mL
half-life [9]: 0.5 h
Cmax [15]: 275 ng/mL
half-life [16]: 0.6 h
AUC [18]: 434 ng·h/mL
bioavailability [27]: 14%
SMILES: CC(C)(C)c1cnc(CSc2cnc(NC(=O)C3CCNCC3)s2)o1 [BMS-387032]

IC50 [1]: > 10000 nM
IC50 [2]: 168 nM
SMILES: CC(C)(C)c1cnc(CSc2cnc(NCC3CCCCC3)s2)o1
